The text below walks through data of ChEMBL document CHEMBL3351394 (J Med Chem, 2014).

Active and inactive are the calls of the source. No cut-off for these calls is given here.

One experiment addresses T1, Bile acid receptor (Homo sapiens, UniProt Q96RI1).
T1 sequence (Q96RI1 whole entry): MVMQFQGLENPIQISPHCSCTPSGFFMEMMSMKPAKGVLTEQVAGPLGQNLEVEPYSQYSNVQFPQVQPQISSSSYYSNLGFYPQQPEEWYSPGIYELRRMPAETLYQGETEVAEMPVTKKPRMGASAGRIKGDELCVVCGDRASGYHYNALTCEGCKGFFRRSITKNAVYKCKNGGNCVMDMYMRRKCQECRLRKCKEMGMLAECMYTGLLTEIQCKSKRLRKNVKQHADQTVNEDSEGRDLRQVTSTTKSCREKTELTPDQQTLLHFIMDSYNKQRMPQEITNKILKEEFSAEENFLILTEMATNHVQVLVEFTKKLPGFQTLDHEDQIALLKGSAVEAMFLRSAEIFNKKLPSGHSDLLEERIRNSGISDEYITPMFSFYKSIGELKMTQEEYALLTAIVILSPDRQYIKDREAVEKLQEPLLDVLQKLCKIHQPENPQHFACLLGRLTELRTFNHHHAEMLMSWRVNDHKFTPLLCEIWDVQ
The experiment is described as follows: Agonist activity at human FXR expressed in human HeLa cells assessed as receptor activation by BSEP promoter-driven firefly luciferase reporter gene assay. The format is cell-based. The note with it: hela. In general terms: A reporter such as luciferase makes a cellular process visible.
A word on the EC50: it is the concentration giving half of the maximal effect. `CC(C)(C)c1ccc(NC(=O)c2ccccc2NC(=O)c2cccc(C(=O)O)c2)cc1`: the EC50 result was “Not Active”.

Still in this experiment, the particulars now being: read-out: EC50.
In the case of `Cc1ccc(C(=O)Nc2ccc(C)c(C(=O)O)c2)c(NC(=O)c2ccc(C(C)(C)C)cc2)c1`, the EC50 amounted to 43 nM.

`CC(C)(C)c1ccc(C(=O)Nc2cc(Cl)ccc2C(=O)Nc2cccc(C(=O)O)c2)cc1`: the concentration giving a half-maximal response (EC50) stood at 47 nM.

Turning to `CC(C)(C)c1ccc(C(=O)Nc2ccccc2C(=O)Nc2cccc(C(N)=O)c2)cc1`, the EC50 is 74 nM.

`Cc1ccc(NC(=O)c2ccc(Cl)cc2NC(=O)c2ccc(C(C)(C)C)cc2)cc1C(=O)O`: the half-maximal effective concentration (EC50) amounted to 110 nM.

`CC(C)(C)c1ccc(C(=O)Nc2ccccc2C(=O)Nc2cc(C(=O)O)ccc2Cl)cc1`: the half-maximal effective concentration (EC50) turned out to be 1100 nM.

As to `Cc1c(NC(=O)c2ccccc2NC(=O)c2ccc(C(C)(C)C)cc2)cccc1C(=O)O`, the half-maximal effective concentration (EC50) is 42 nM.

`Cc1ccc(C(=O)Nc2cccc(C(=O)O)c2)c(NC(=O)c2ccc(C(C)(C)C)cc2)c1`: the EC50 amounted to 61 nM.

Take `O=C(O)c1cccc(NC(=O)c2ccccc2NC(=O)c2ccc(C(F)(F)F)c(F)c2)c1`: the EC50 turned out to be 5000 nM.

As for `O=C(O)c1cccc(NC(=O)c2ccccc2NC(=O)c2ccc(C(F)(F)F)cc2)c1`, the concentration giving a half-maximal response (EC50) came to 6900 nM.

Turning to `CC(C)(C)c1ccc(C(=O)Nc2ccccc2C(=O)Nc2cccc(CCC(=O)O)c2)cc1`, the EC50 stood at 64 nM.

With `O=C(/C=C/c1ccccc1)Nc1ccccc1C(=O)Nc1cccc(C(=O)O)c1`, the EC50 is 5200 nM.

As to `COc1ccc(C(=O)Nc2ccc(C)c(C(=O)O)c2)c(NC(=O)c2ccc(C(C)(C)C)cc2)c1`, the EC50 was found to be 87 nM.

On to `COc1ccc(NC(=O)c2ccccc2NC(=O)c2ccc(C(C)(C)C)cc2)cc1OC`, for which the 50% effective concentration (EC50) is 71 nM.

In the case of `O=C(O)c1cccc(NC(=O)c2ccccc2NC(=O)c2ccc3c(c2)OCCO3)c1`, the half-maximal effective concentration (EC50) came to 4900 nM.

For `CC(C)(C)c1ccc(C(=O)Nc2ccccc2C(=O)Nc2cc(C(=O)O)ccc2F)cc1`, the 50% effective concentration (EC50) turned out to be 480 nM.

Consider `COc1ccc(C(=O)O)cc1NC(=O)c1ccccc1NC(=O)c1ccc(C(C)(C)C)cc1`, for which the EC50 worked out at 4700 nM.

Regarding `Cc1ccc(NC(=O)c2ccccc2NC(=O)c2ccc(C(C)(C)C)cc2)cc1C(=O)O`, the EC50 came out at 45 nM.

Consider `CC(C)(C)c1ccc(C(=O)Nc2ccccc2C(=O)Nc2cccc(CC(=O)O)c2)cc1`, for which the EC50 stood at 420 nM.

As for `COc1cccc(NC(=O)c2ccccc2NC(=O)c2ccc(C(C)(C)C)cc2)c1`, the concentration for a half-maximal effect (EC50) was found to be 380 nM.

As to `CC(C)(C)c1ccc(C(=O)Nc2ccccc2C(=O)Nc2cccc(C(=O)O)c2)cc1`, the half-maximal effective concentration (EC50) was found to be 280 nM.

For `O=C(O)c1cccc(NC(=O)c2ccccc2NC(=O)c2ccc(Br)cc2)c1`, the concentration for a half-maximal effect (EC50) amounted to 3700 nM.

Take `O=C(O)c1cccc(NC(=O)c2ccccc2NC(=O)c2ccc3c(c2)OCO3)c1`: the 50% effective concentration (EC50) was determined as 10000 nM.

On to `CC(=O)c1cccc(NC(=O)c2ccccc2NC(=O)c2ccc(C(C)(C)C)cc2)c1`, for which the EC50 stood at 480 nM.

As to `CC(C)(C)c1ccc(C(=O)Nc2ccccc2C(=O)Nc2ccc(Cl)c(C(=O)O)c2)cc1`, the EC50 was 280 nM.

`CC(C)(C)c1ccc(C(=O)Nc2cc(Br)ccc2C(=O)Nc2cccc(C(=O)O)c2)cc1`: the half-maximal effective concentration (EC50) stood at 48 nM.

On to `CSc1cccc(NC(=O)c2ccccc2NC(=O)c2ccc(C(C)(C)C)cc2)c1`, for which the concentration for a half-maximal effect (EC50) amounted to 200 nM.

With `CC(C)(C)c1ccc(C(=O)Nc2ccccc2C(=O)Nc2cccc(-c3nnn[nH]3)c2)cc1`, the EC50 stood at 2900 nM.

On to `CC(C)(C)c1ccc(C(=O)Nc2ccccc2C(=O)Nc2cccc(C#N)c2)cc1`, for which the EC50 worked out at 230 nM.

`CC(C)(C)c1ccc(C(=O)Nc2ccccc2C(=O)Nc2ccc(Br)c(C(=O)O)c2)cc1`: the concentration for a half-maximal effect (EC50) stood at 150 nM.

For `COc1ccc(NC(=O)c2ccccc2NC(=O)c2ccc(C(C)(C)C)cc2)cc1C(=O)O`, the half-maximal effective concentration (EC50) amounted to 47 nM.

Another experiment addresses T2, Bile acid receptor (Homo sapiens) (UniProt Q96RI1).
T2 sequence (whole entry): T1 sequence (Q96RI1 whole entry)
Description: Agonist activity at FXR in human HepG2 cells assessed as induction of BSEP mrNA expression at 3 uM by quantitative PCR method. The format is cell-based.
Details: not given
The procedure, abridged: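 HepG2 cells were seeded at 2 × 10⁶ per well. After 24 h they were switched to MEM with 1% charcoal-stripped FCS, and 24 h later dosed with compound (0.1, 0.3, 1, 3, 10 μM; 0.1% DMSO final) for 24 h. Total RNA was reverse transcribed and analysed by qPCR, GAPDH-normalized, ΔΔCt method. Samples were run in duplicate in ≥4 independent experiments.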
On to `CC(C)c1onc(-c2c(Cl)cccc2Cl)c1COc1ccc(/C=C/c2cccc(C(=O)O)c2)c(Cl)c1`, for which the Activity is 1520%.

Another experiment has as its target T2, Bile acid receptor (Homo sapiens). Description: Antagonist activity at human FXR expressed in human HeLa cells assessed as inhibition of receptor activation by BSEP promoter-driven firefly luciferase reporter gene assay relative to untreated control. The format is cell-based. The note with it: concentration not given here. The gist of the method:
(§1)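 HeLa cells were calcium-phosphate transfected with pcDNA3-hFXR, pSG5-hRXR, a BSEP-promoter firefly luciferase (BSEP-pGL3) and pRL-SV40, then kept in 0.5% charcoal-stripped FCS. 24 h post-transfection, compound in 0.1% DMSO was added for 24 h; in antagonist mode it was given in competition with GW4064. Dual-luciferase firefly/renilla RLU gave fold over untreated and activity relative to 3 μM GW4064. Triplicate wells, ≥3 independent runs.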
In general, inhibition refers to the percentage by which the read-out fell short of the control. In the case of `CC(C)(C)c1ccc(C(=O)Nc2ccc(Cl)cc2C(=O)Nc2cccc(C(=O)O)c2)cc1`, the inhibition worked out at 15%.

Take `COc1ccc(NC(=O)c2ccc(C(C)(C)C)cc2)c(C(=O)Nc2cccc(C(=O)O)c2)c1`: the inhibition is 10%.

A further experiment shares this target. The experiment is described as follows: Agonist activity at human FXR expressed in human HeLa cells assessed as receptor activation at 30 uM by BSEP promoter-driven firefly luciferase reporter gene assay relative to 3 uM GW4064.
Details: not given
It is filed as cell-based. The gist of the method:
as §1
Consider `O=C(Cc1ccccc1)Nc1ccccc1C(=O)Nc1cccc(C(=O)O)c1`, for which the outcome was inactive.

With `COc1cc(NC(=O)c2ccccc2NC(=O)c2ccc(C(C)(C)C)cc2)cc(OC)c1OC`, the outcome was inactive.

Regarding `CC(C)(C)c1ccc(C(=O)Nc2c(Cl)cccc2C(=O)Nc2cccc(C(=O)O)c2)cc1`, the outcome was inactive.

For the compound `Nc1ccccc1C(=O)Nc1cccc(C(=O)O)c1`, the result was inactive.

Regarding `COc1ccc(NC(=O)c2ccc(C(C)(C)C)cc2)c(C(=O)Nc2cccc(C(=O)O)c2)c1`, the result was inactive.

For the compound `CC(C)(C)c1ccc(C(=O)Nc2ccccc2C(=O)Nc2ccc([N+](=O)[O-])c(C(=O)O)c2)cc1`, the outcome was inactive.

For the compound `Cc1ccc(C(=O)O)cc1NC(=O)c1ccccc1NC(=O)c1ccc(C(C)(C)C)cc1`, the result was inactive.

Consider `O=C(O)c1cccc(NC(=O)c2ccccc2NC(=O)c2cc(C(F)(F)F)cc(C(F)(F)F)c2)c1`, for which the outcome was inactive.

Regarding `CC(C)(C)c1ccc(C(=O)Nc2cc([N+](=O)[O-])ccc2C(=O)Nc2cccc(C(=O)O)c2)cc1`, the outcome was inactive.

As to `CC(C)(C)c1ccc(C(=O)Nc2cccc(Cl)c2C(=O)Nc2cccc(C(=O)O)c2)cc1`, the result was inactive.

A further experiment deals with T1, Bile acid receptor. The experiment is described as follows: Antagonist activity at human FXR expressed in human HeLa cells assessed as inhibition of receptor activation by BSEP promoter-driven firefly luciferase reporter gene assay. It is filed as cell-based.
Details: not given
The gist of the method:
as §1
As usually defined, the IC50 is the concentration that gives 50% inhibition. As for `CC(C)(C)c1ccc(C(=O)Nc2ccc(Cl)cc2C(=O)Nc2cccc(C(=O)O)c2)cc1`, the IC50 amounted to 12300 nM.

For the compound `COc1ccc(NC(=O)c2ccc(C(C)(C)C)cc2)c(C(=O)Nc2cccc(C(=O)O)c2)c1`, the IC50 came out at 15100 nM.
